How the values were obtained:
NCI-H23 = test: Growth inhibition of human NCI-H23 cells after 48 hrs by sulforhodamine B assay; format: functional; settings: NCI-H23, 48 h
Procedure, shortened: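 NCI-60 panel follow-up: five concentrations from 10 nM to 100 μM, 48 h exposure. Growth read by sulforhodamine B protein staining. GI50 derived from the concentration-response, with the concentration for total growth inhibition (TGI) also recorded when below 100 μM.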

[1] = target: Bromodomain-containing protein 4 (Homo sapiens, UniProt O60885); test: Inhibition of human partial length BRD4 bromodomain 2 (K333 to E460 residues) expressed in bacterial expression system assessed as residual activity at 1 uM by BROMOscan assay relative to control

| SMILES | GI50 (NCI-H23) [µM] | Activity [1] [%] |
| --- | --- | --- |
| COc1ccccc1S(=O)(=O)Nc1ccc2c(c1)CN(C)C(=O)N2 | 8.5 | – |
| Cc1noc(C)c1-c1cc(O)cc(C(O)c2ccccc2)c1 (configuration not stated) | – | 0.2 |
